Source: ChEMBL document CHEMBL3112439, “Inhibition of long chain fatty acyl-CoA synthetase (ACSL) and ischemia reperfusion injury” (Bioorg Med Chem Lett, 2014)
The source made the active and inactive calls. No cut-off for these calls is given here.

Key:
Mus musculus [1] = organism: Mus musculus; test: Inhibition of ACSL in mouse solubilized bEND.3 cells using [14C]-palmitic acid as substrate assessed as effect on total recovery of radioactive substrate at 15 uM after 2 hrs by liquid scintillation spectrometric analysis
Method in brief: (§1)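 In situ assay in intact bEND3 brain endothelial cells given [14C]-palmitic acid; test agents at 15 μM (triacsin C reference at 1.5 μM). Radioactivity measured in the extractable lipid fraction, the aqueous layer and the media, with total recovery summed (lipid + aqueous + media); lipid mass extracted also determined. Treated groups compared with control by one-way ANOVA and Dunnett's t test; n = 3 to 9 independent experiments.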

Mus musculus [2] = organism: Mus musculus; test: Inhibition of ACSL in mouse solubilized bEND.3 cells using [14C]-palmitic acid as substrate assessed as decrease in radioactivity in aqueous layer at 15 uM after 2 hrs by liquid scintillation spectrometric analysis
Leukocyte [3] = test: Inhibition of Sprague-Dawley rat leukocytes recruitment assessed as inhibition of cell adhesion in unbranched post-capillary venules of mesentery at 50 uM measured at 120 mins; assay type: functional, tissue-based
Method in brief: (§2)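 Leukocyte recruitment induced by L-NAME, used as an ischemia model, in post-capillary venules of the mesentery. Rolling, adhesion and extravasation scored at 120 minutes with or without compound at 5 or 50 μM; vehicle-alone group included. Mean ± SEM of 3 to 7 independent experiments.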

Mus musculus [4] = organism: Mus musculus; test: Effect on mean extractable lipid mass in mouse bEND.3 cells at 15 uM relative to control; assay type: functional, cell-based; method in brief: as §1
Mus musculus [5] = organism: Mus musculus; test: Inhibition of ACSL in mouse […] bEND.3 cells assessed as inhibition of [14C]-palmitate incorporation into extractable lipids at 15 uM after 2 hrs by liquid scintillation spectrometric analysis; method in brief: as §1
Leukocyte [6] = test: Inhibition of Sprague-Dawley rat leukocytes recruitment assessed as inhibition of cell rolling in unbranched post-capillary venules of mesentery at 50 uM measured at 120 mins; assay type: functional, tissue-based; method in brief: as §2
[7] = Inhibition of ACSL in mouse solubilized bEND.3 cells using [14C]-palmitic acid as substrate after 2 mins by liquid scintillation spectrometric analysis; settings: BEND3, 2 min
Method in brief: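 ACSL activity in solubilized bEND3 brain endothelial cells; reaction velocity measured across a range of inhibitor concentrations. EC50 obtained by fitting velocity vs. inhibitor concentration to a constrained three-parameter log(inhibitor) vs. response function.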

Leukocyte [8] = test: Inhibition of Sprague-Dawley rat leukocytes recruitment assessed as inhibition of cell extravasation in unbranched post-capillary venules of mesentery at 50 uM measured at 120 mins; assay type: functional, tissue-based; method in brief: as §2
Mus musculus [9] = organism: Mus musculus; test: Inhibition of ACSL in mouse solubilized bEND.3 cells using [14C]-palmitic acid as substrate assessed as increase in unincorporated radioactivity in media at 15 uM after 2 hrs by liquid scintillation spectrometric analysis; method in brief: as §1
Leukocyte [10] = test: Inhibition of Sprague-Dawley rat leukocytes recruitment assessed as inhibition of cell rolling in unbranched post-capillary venules of mesentery at 5 uM measured at 120 mins; assay type: functional, tissue-based
Method in brief: (§3)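 Recruitment was induced by L-NAME. Rolling, adhesion and extravasation were counted in post-capillary venules of the mesentery at 120 min. Compound was present at 5 or 50 μM, and vehicle-alone controls were run. Results are mean ± SEM of 3 to 7 independent experiments.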

Leukocyte [11] = test: Inhibition of Sprague-Dawley rat leukocytes recruitment assessed as inhibition of cell extravasation in unbranched post-capillary venules of mesentery at 5 uM measured at 120 mins; assay type: functional, tissue-based; method in brief: as §3
Mus musculus [12] = organism: Mus musculus; test: Inhibition of ACSL in mouse solubilized bEND.3 cells using [14C]-palmitic acid as substrate assessed as decrease in radioactivity in aqueous layer at 1.5 uM after 2 hrs by liquid scintillation spectrometric analysis
Mus musculus [13] = organism: Mus musculus; test: Inhibition of ACSL in mouse solubilized bEND.3 cells using [14C]-palmitic acid as substrate assessed as increase in unincorporated radioactivity in media at 1.5 uM after 2 hrs by liquid scintillation spectrometric analysis
Method in brief: (§4)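 Intact bEND3 brain endothelial cells were labelled with [14C]-palmitic acid with inhibitor at a single concentration, against untreated control cultures. Radioactivity was measured in the extractable lipid fraction, the aqueous fraction and the medium, and total recovery was summed (lipid + aqueous + media). Lipid mass was expressed as % of control. Groups were compared with control by one-way ANOVA and Dunnett's test; n = 3 to 9 independent experiments.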

Mus musculus [14] = organism: Mus musculus; test: Inhibition of ACSL in mouse solubilized bEND.3 cells using [14C]-palmitic acid as substrate assessed as effect on total recovery of radioactive substrate at 1.5 uM after 2 hrs by liquid scintillation spectrometric analysis; method in brief: as §4
Leukocyte [15] = test: Inhibition of Sprague-Dawley rat leukocytes recruitment assessed as inhibition of cell adhesion in unbranched post-capillary venules of mesentery at 5 uM measured at 120 mins; assay type: functional, tissue-based; method in brief: as §3
Mus musculus [16] = organism: Mus musculus; test: Inhibition of ACSL in mouse […] bEND.3 cells assessed as inhibition of [14C]-palmitate incorporation into extractable lipids at 1.5 uM after 2 hrs by liquid scintillation spectrometric analysis; method in brief: as §4
Mus musculus [17] = organism: Mus musculus; test: Effect on mean extractable lipid mass in mouse bEND.3 cells at 1.5 uM relative to control; assay type: functional, cell-based; method in brief: as §4

Question: What does the source list for `C=CCCCCCCCCCNO`?
Answer: inhibition (Mus musculus [1]): Active; inhibition (Mus musculus [2]): Active; inhibition (Leukocyte [3]): Active; Activity (Mus musculus [4]): inactive; inhibition (Mus musculus [5]): Active; inhibition (Leukocyte [6]): Active; EC50 [7]: 70.4 µM; inhibition (Leukocyte [8]): Active; inhibition (Mus musculus [9]): Active

Question: With `C=CCCCCCCCCCN(O)/N=N/c1ccc(C(=O)O)cc1` as the compound, how does the EC50 [7] read?
Answer: 73.1 µM

Question: With `C=CCCCCCCCCCn1oc(=O)[nH]c1=O` as the compound, how does the EC50 [7] read?
Answer: 9.04 µM

Question: For `CCC/C=C/C/C=C/C=C/CN(O)/N=N/c1ccc(C(=O)O)cc1`, which EC50 [7] is on record?
Answer: 74.8 µM

Question: Which results are given for `C=CCCCCCCCCCNc1ccc(C(=O)O)c(O)c1`?
Answer: inhibition (Mus musculus [1]): Active; inhibition (Mus musculus [2]): Active; Activity (Mus musculus [4]): inactive; inhibition (Mus musculus [5]): Active; EC50 [7]: 6.88 µM; inhibition (Mus musculus [9]): Active

Question: What does the source list for `CCC/C=C/C/C=C/CN(O)/N=N/c1ccc(C(=O)O)cc1`?
Answer: inhibition (Mus musculus [1]): Active; inhibition (Mus musculus [2]): Active; Activity (Mus musculus [4]): inactive; inhibition (Mus musculus [5]): Active; EC50 [7]: 26.9 µM; inhibition (Mus musculus [9]): Active

Question: For `CCC/C=C/C/C=C/C=C/Cn1oc(=O)[nH]c1=O`, which EC50 [7] is on record?
Answer: 53.5 µM

Question: Which EC50 [7] does the source give for `CCC/C=C/C/C=C/C=C/CNN1CCCS1(=O)=O` here?
Answer: 164 µM

Question: Which inhibition (Leukocyte [10]) does the source give for `CCC/C=C/C/C=C/C=C/C=N/NN=O` [TRIACSIN C] here?
Answer: Active

Question: And the inhibition (Leukocyte [11])?
Answer: Active

Question: What about the inhibition (Mus musculus [12]) of the same compound?
Answer: Active

Question: And the inhibition (Mus musculus [13])?
Answer: Active

Question: And the inhibition (Mus musculus [14])?
Answer: Active

Question: What about the inhibition (Leukocyte [15]) of the same compound?
Answer: Active

Question: What about the EC50 [7] of the same compound?
Answer: 0.358 µM

Question: And the inhibition (Mus musculus [16])?
Answer: Active

Question: And the Activity (Mus musculus [17])?
Answer: inactive

Question: With `CCC/C=C/C/C=C/C=C/CNc1ccc(C(=O)O)cc1` as the compound, how does the inhibition (Mus musculus [1]) read?
Answer: Active

Question: And the inhibition (Leukocyte [10])?
Answer: Active

Question: And the inhibition (Mus musculus [2])?
Answer: Active

Question: What about the inhibition (Leukocyte [11]) of the same compound?
Answer: Active

Question: And the inhibition (Leukocyte [3])?
Answer: Active

Question: And the Activity (Mus musculus [4])?
Answer: inactive

Question: And the inhibition (Mus musculus [5])?
Answer: Active

Question: What about the inhibition (Leukocyte [15]) of the same compound?
Answer: Active

Question: And the inhibition (Leukocyte [6])?
Answer: Active

Question: And the EC50 [7]?
Answer: 5.86 µM

Question: And the inhibition (Leukocyte [8])?
Answer: Active

Question: And the inhibition (Mus musculus [9])?
Answer: Active

Question: Which inhibition (Mus musculus [2]) does the source give for `CCC/C=C/C/C=C/C=N/N1CCCS1(=O)=O` here?
Answer: inactive

Question: And the Activity (Mus musculus [4])?
Answer: Active

Question: What about the EC50 [7] of the same compound?
Answer: 171 µM

Question: And the inhibition (Mus musculus [9])?
Answer: inactive

Question: For `CCC/C=C/C/C=C/C=C/CNO`, which EC50 [7] is on record?
Answer: 14.8 µM

Question: With `C=CCCCCCCCCCNc1ccc(C(=O)O)cc1` as the compound, how does the inhibition (Mus musculus [1]) read?
Answer: Active

Question: What about the inhibition (Mus musculus [2]) of the same compound?
Answer: Active

Question: What about the Activity (Mus musculus [4]) of the same compound?
Answer: inactive

Question: What about the inhibition (Mus musculus [5]) of the same compound?
Answer: Active

Question: What about the EC50 [7] of the same compound?
Answer: 4.95 µM

Question: And the inhibition (Mus musculus [9])?
Answer: Active
